Measurements from ChEMBL document CHEMBL1145518, “Potent immune-modulating and anticancer effects of NKT cell stimulatory glycolipids” (2007).
Activity calls are given as the source filed them. The rule behind the calls is not given here.

Experiments:
[1] = Induction of TNFalpha secretion in human CD161+ CD3+ NKT cells at 10 ug/ml after 18 hrs relative to basal level; assay type: functional
Summary of the method: (§1)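 Human Vα24i NKT cell lines were expanded for 10 days on irradiated (3,000 rad) autologous immature DCs with 10 units/ml IL-2. The cells (1 × 10^5) were cocultured with 5 × 10^4 irradiated immature CD14+ DCs plus glycolipid at 10 μg/ml. Supernatants were collected at 18 h and read on a 22-plex Luminex bead panel. Triplicates, mean ± SD.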

[2] = Induction of IL4 secretion in human CD161+ CD3+ NKT cells at 10 ug/ml after 18 hrs relative to basal level; assay type: functional; summary of the method: as §1
[3] = Induction of IL6 secretion in human CD161+ CD3+ NKT cells at 10 ug/ml after 18 hrs relative to basal level; assay type: functional; summary of the method: as §1
[4] = Induction of IFN-gamma secretion in human CD161+ CD3+ NKT cells at 10 ug/ml after 18 hrs relative to basal level; assay type: functional; summary of the method: as §1
[5] = Induction of RANTES secretion in human CD161+ CD3+ NKT cells at 10 ug/ml after 18 hrs relative to basal level; assay type: functional; summary of the method: as §1
[6] = Induction of MIPalpha secretion in human CD161+ CD3+ NKT cells at 10 ug/ml after 18 hrs relative to basal level; assay type: functional; summary of the method: as §1
Mus musculus [7] = test: Induction of RANTES secretion in BALB/c mouse serum at 2 ug, iv after 2 hrs relative to control; assay type: functional
Summary of the method: (§2)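 BALB/c mice received an i.v. injection of 100 μl of glycolipid diluted to 20 μg/ml in saline from DMSO stock, with 1% DMSO as vehicle. Serum cytokines/chemokines were measured at 2 and 18 h after injection.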

[8] = Induction of IL12p40 secretion in human CD161+ CD3+ NKT cells at 10 ug/ml after 18 hrs relative to basal level; assay type: functional; summary of the method: as §1
NKT = test: Stimulation of cell expansion of human invariant CD161+/ Valpha24+/ CD56+/ CD3+ NKT cells by flow cytometry method; assay type: functional, cell-based
Summary of the method: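 CD56+ NK/NKT mixtures (2 × 10^6) were isolated from human leukopaks with anti-CD56 microbeads. They were cocultured with 4 × 10^5 autologous immature CD14+ DCs pulsed with glycolipid at 3 μg/ml, or with 0.3% DMSO, on day 2 for 18 h. Suspension cells were then transferred and kept in 100 units/ml IL-2 with fresh medium every 3 days. On day 9, CD161+/Vα24TCR+ cells were gated by flow cytometry and total Vα24i NKT cells counted. Triplicates, mean ± SD.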

[9] = Induction of IL12p70 secretion in human CD161+ CD3+ NKT cells at 10 ug/ml after 18 hrs relative to basal level; assay type: functional; summary of the method: as §1
Mus musculus [10] = test: Induction of IL3 secretion in BALB/c mouse serum at 2 ug, iv after 2 hrs relative to control; assay type: functional; summary of the method: as §2
Mus musculus [11] = test: Induction of IFN-gamma secretion in BALB/c mouse serum at 2 ug, iv after 18 hrs relative to control; assay type: functional; summary of the method: as §2
TC1 = test: Antitumor activity in TC1 cells xenografted C57BL/6 mouse assessed as suppression of tumor growth at 2 ug, iv; assay type: functional, cell-based
Summary of the method: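 C57BL/6 mice (n = 5/group) were inoculated i.v. with TC-1 lung cancer cells. They were then treated i.v. with 2 μg glycolipid per mouse, or 100 μl of 1% DMSO, twice weekly for 4 weeks. Kaplan–Meier survival and body weight were followed, with tumor-free mice as an additional control.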

Mus musculus [12] = test: Induction of IL12p70 secretion in BALB/c mouse serum at 2 ug, iv after 18 hrs relative to control; assay type: functional; summary of the method: as §2
Mus musculus [13] = test: Induction of IL1-beta secretion in BALB/c mouse serum at 2 ug, iv after 18 hrs relative to control; assay type: functional; summary of the method: as §2
HeLa [14] = test: Activation of TCR in human HeLa cells overexpressing CD1d assessed as increase in CD3epsilon phosphorylation; assay type: cell-based
Summary of the method: (§3)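 Human HeLa, HeLa-CD1d or autologous immature DCs were loaded with glycolipid at 10 μg/ml, or DMSO, for 2 h. Then 3 × 10^5 naïve CD161+/CD3+ NKT cells were added; these were bead-isolated and kept in 100 units/ml IL-2. After 5–10 min the cells were washed and lysed at 4°C. Phospho-CD3ε, ERK1/2 (Thr-185/Tyr-187) and CREB (Ser-133) were read by Luminex bead assay as median fluorescence normalized to total protein, expressed as fold over 1% DMSO.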

Mus musculus [15] = test: Induction of MCP1 secretion in BALB/c mouse serum at 2 ug, iv after 2 hrs relative to control; assay type: functional; summary of the method: as §2
Mus musculus [16] = test: Increase in CD8/CD4 T cell ratio in BALB/c mouse at 2 ug, iv after 72 hrs by flow cytometry; assay type: functional, organism-based
Mus musculus [17] = test: Induction of MIPbeta secretion in BALB/c mouse serum at 2 ug, iv after 2 hrs relative to control; assay type: functional; summary of the method: as §2
[18] = Induction of IL2 secretion in human CD161+ CD3+ NKT cells at 10 ug/ml after 18 hrs relative to basal level; assay type: functional; summary of the method: as §1
HeLa [19] = test: Activation of TCR in human HeLa cells overexpressing CD1d assessed as increase in CREB phosphorylation; assay type: cell-based; summary of the method: as §3
Mus musculus [20] = test: Activation of B cells in BALB/c mouse at 2 ug, iv after 72 hrs by flow cytometry; assay type: functional, organism-based
dendritic [21] = test: Activation of TCR in human immature dendritic cells assessed as increase in ERK1/2 phosphorylation; assay type: cell-based; summary of the method: as §3
4T1 = test: Antitumor activity in mouse 4T1 cells xenografted BALB/c mouse assessed as suppression of tumor growth at 2 ug, iv; assay type: functional, cell-based
Summary of the method: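 BALB/c mice (n = 6) were inoculated s.c. with 4T1 breast cancer cells. From day 3 they were treated i.v. with glycolipid or vehicle twice weekly for 4 weeks. Tumor volume was recorded every 3 days for 1 month, and survival was monitored up to 54 days.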

Mus musculus [22] = test: Induction of TNFalpha secretion in BALB/c mouse serum at 2 ug, iv after 18 hrs relative to control; assay type: functional; summary of the method: as §2
[23] = Induction of IL15 secretion in human CD161+ CD3+ NKT cells at 10 ug/ml after 18 hrs relative to basal level; assay type: functional; summary of the method: as §1
[24] = Induction of IL3 secretion in human CD161+ CD3+ NKT cells at 10 ug/ml after 18 hrs relative to basal level; assay type: functional; summary of the method: as §1
[25] = Induction of IL10 secretion in human CD161+ CD3+ NKT cells at 10 ug/ml after 18 hrs relative to basal level; assay type: functional; summary of the method: as §1
[26] = Induction of GM-CSF secretion in human CD161+ CD3+ NKT cells at 10 ug/ml after 18 hrs relative to basal level; assay type: functional; summary of the method: as §1
[27] = Induction of IL8 secretion in human CD161+ CD3+ NKT cells at 10 ug/ml after 18 hrs relative to basal level; assay type: functional; summary of the method: as §1
[28] = Induction of IL13 secretion in human CD161+ CD3+ NKT cells at 10 ug/ml after 18 hrs relative to basal level; assay type: functional; summary of the method: as §1
HeLa [29] = test: Activation of TCR in human HeLa cells overexpressing CD1d assessed as increase in ERK1/2 phosphorylation; assay type: cell-based; summary of the method: as §3
dendritic [30] = test: Activation of TCR in human immature dendritic cells assessed as increase in CD3epsilon phosphorylation; assay type: cell-based; summary of the method: as §3
Mus musculus [31] = test: Induction of IL4 secretion in BALB/c mouse serum at 2 ug, iv after 2 hrs relative to control; assay type: functional; summary of the method: as §2
Mus musculus [32] = test: Induction of IL10 secretion in BALB/c mouse serum at 2 ug, iv after 18 hrs relative to control; assay type: functional; summary of the method: as §2
Mus musculus [33] = test: Induction of GM-CSF secretion in BALB/c mouse serum at 2 ug, iv after 2 hrs relative to control; assay type: functional; summary of the method: as §2
Mus musculus [34] = test: Induction of IL2 secretion in BALB/c mouse serum at 2 ug, iv after 2 hrs relative to control; assay type: functional; summary of the method: as §2
Mus musculus [35] = test: Induction of IL6 secretion in BALB/c mouse serum at 2 ug, iv after 2 hrs relative to control; assay type: functional; summary of the method: as §2
Mus musculus [36] = test: Induction of IL13 secretion in BALB/c mouse serum at 2 ug, iv after 2 hrs relative to control; assay type: functional; summary of the method: as §2
[37] = Induction of MCP1 secretion in human CD161+ CD3+ NKT cells at 10 ug/ml after 18 hrs relative to basal level; assay type: functional; summary of the method: as §1
Mus musculus [38] = test: Induction of IL12p40 secretion in BALB/c mouse serum at 2 ug, iv after 18 hrs relative to control; assay type: functional; summary of the method: as §2
dendritic [39] = test: Activation of TCR in human immature dendritic cells assessed as increase in CREB phosphorylation; assay type: cell-based; summary of the method: as §3
Mus musculus [40] = test: Induction of KC secretion in BALB/c mouse serum at 2 ug, iv after 2 hrs relative to control; assay type: functional; summary of the method: as §2
Mus musculus [41] = test: Activation of NKT cells in BALB/c mouse at 2 ug, iv after 72 hrs by flow cytometry; assay type: functional, organism-based
Summary of the method: (§4)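 BALB/c mice (n = 4/group) were given 100 μl of glycolipid at 20 μg/ml in saline i.v., or 100 μl of 1% DMSO. Spleens were harvested after 72 h and splenocyte subsets counted by flow cytometry: mature DCs as CD11c+/CD80+/CD86+, activated NK as U5A2-13Ag+/CD3−/CD69+, activated NKT as U5A2-13Ag+/CD3+/CD69+. Assays were run in duplicate, mean ± SD.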

Mus musculus [42] = test: Activation of natural killer cells in BALB/c mouse at 2 ug, iv after 72 hrs by flow cytometry; assay type: functional, organism-based; summary of the method: as §4
Mus musculus [43] = test: Activation of dendritic cells in BALB/c mouse at 2 ug, iv after 72 hrs by flow cytometry; assay type: functional, organism-based; summary of the method: as §4

CCCCCCCCCCCCCC[C@@H](O)[C@@H](O)[C@H](CO[C@H]1O[C@H](CO)[C@H](O)[C@H](O)[C@H]1O)NC(=O)CCCCCCCc1ccccc1
Activity [1]: 8.1
Activity [2]: 2.6
Activity [3]: 2.2
Activity [4]: 6.4
Activity [5]: 1.7
Activity [6]: 3.3
Activity (Mus musculus [7]): 2.3
Activity [8]: 2.3
Activity (NKT): Active
Activity [9]: 4.7
Activity (Mus musculus [10]): 2.4
Activity (Mus musculus [11]): 48.3
Activity (TC1): Active
Activity (Mus musculus [12]): 2.6
Activity (Mus musculus [13]): 4.7
Activity (HeLa [14]): 10
Activity (Mus musculus [15]): 19.4
Activity (Mus musculus [16]): Active
Activity (Mus musculus [17]): 3.8
Activity [18]: 6.1
Activity (HeLa [19]): 117
Activity (Mus musculus [20]): Active
Activity (dendritic [21]): 48.3
Activity (4T1): Active
Activity (Mus musculus [22]): 22.4
Activity [23]: 2.8
Activity [24]: 4.2
Activity [25]: 2.3
Activity [26]: 6.7
Activity [27]: 1.8
Activity [28]: 1.7
Activity (HeLa [29]): 14.6
Activity (dendritic [30]): 21.3
Activity (Mus musculus [31]): 53.1
Activity (Mus musculus [32]): 1.3
Activity (Mus musculus [33]): 2.9
Activity (Mus musculus [34]): 70.3
Activity (Mus musculus [35]): 2.8
Activity (Mus musculus [36]): 10.9
Activity [37]: 1
Activity (Mus musculus [38]): 3.8
Activity (dendritic [39]): 204
Activity (Mus musculus [40]): 11

CCCCCCCCCCCCCCCCCCCCCCCCCC(=O)N[C@@H](CO[C@H]1O[C@H](CO)[C@H](O)[C@H](O)[C@H]1O)[C@H](O)[C@H](O)CCCCc1ccccc1
Activity [1]: 3.4
Activity [2]: 2.8
Activity [3]: 1.9
Activity [4]: 3.9
Activity [5]: 2
Activity [6]: 3.5
Activity [8]: 1.8
Activity (NKT): Active
Activity [9]: 2.1
Activity (TC1): Active
Activity [18]: 1.9
Activity (Mus musculus [41]): Active
Activity (4T1): Active
Activity [23]: 2.3
Activity [24]: 2.6
Activity [25]: 2
Activity [26]: 5.8
Activity [27]: 2.3
Activity [28]: 1.8
Activity [37]: 1.8
Activity (Mus musculus [42]): Active
Activity (Mus musculus [43]): Active
